Results reported in ChEMBL document CHEMBL1153877, “Lowering of 5-nitroimidazole's mutagenicity: towards optimal antiparasitic pharmacophore” (Eur J Med Chem, 2009).

Tests used:
[1] = Specificity index, ratio of IC50 for human THP1 cells to IC50 for Trichomonas vaginalis TVR87; parameters: species or system THP-1
Summary of the method: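 Specificity index = IC50 against THP1 cells (72 h, propidium iodide flow cytometry) divided by IC50 against T. vaginalis (48 h, trypan blue).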

Trichomonas vaginalis = assay: Antitrichomonas activity against Trichomonas vaginalis TVR87 after 48 hrs by trypan blue staining; assay type: functional, organism-based; conditions: TVR87, 48 h
Summary of the method: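 T. vaginalis TVR87 trophozoites grown in TM 161 medium with 10% heat-inactivated horse serum, used one day after subculture in log phase. Assay at 5 × 10³ trophozoites/mL, triplicate cultures, incubated anaerobically at 37 °C for 48 h with a range of compound concentrations from DMSO stocks. DMSO 0.1% final served as negative control. Viable cells counted by trypan blue.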

Salmonella typhimurium [2] = assay: Induction of mutagenicity in Salmonella Typhimurium YG1042 assessed as number of revertant per ug after 48 hrs; assay type: toxicity, organism-based; conditions: salmonella enterica subsp. enterica serovar typhimurium
Summary of the method: (§1)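 YG1042, a TA100 derivative, grown overnight in Nutrient Broth No. 2 with ampicillin and kanamycin. Bacteria preincubated 60 min at 37 °C with shaking with compound in DMSO and 0.1 mL PBS (0.15 M, pH 7.4). Top agar containing histidine/biotin added, then plated on Vogel-Bonner agar. Revertants counted after 48 h. Four doses in triplicate plates; solvent control in quadruplicate. Mutagenic power given as revertants per amount of compound.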

Salmonella typhimurium [3] = assay: Ratio of number of revertant per nmol of drug for Salmonella Typhimurium YG1042 to number of revertant per nmol of drug for Salmonella Typhimurium TA100; assay type: toxicity, organism-based; conditions: salmonella enterica subsp. enterica serovar typhimurium
Salmonella typhimurium [4] = assay: Induction of mutagenicity in Salmonella Typhimurium YG1042 assessed as number of revertant per nmol after 48 hrs relative to metranidazole; assay type: toxicity, organism-based; conditions: salmonella enterica subsp. enterica serovar typhimurium
Salmonella typhimurium [5] = assay: Induction of mutagenicity in Salmonella Typhimurium TA100 assessed as number of revertant per nmol after 48 hrs relative to metranidazole; assay type: toxicity, organism-based; conditions: salmonella enterica subsp. enterica serovar typhimurium
Salmonella typhimurium [6] = assay: Induction of mutagenicity in Salmonella Typhimurium YG1042 assessed as number of revertant per nmol after 48 hrs; assay type: toxicity, organism-based; conditions: salmonella enterica subsp. enterica serovar typhimurium; summary of the method: as §1
THP-1 = assay: Cytotoxicity against human THP1 cells after 72 hrs by propidium iodide-based flow cytometry; assay type: cell-based; conditions: THP-1, 72 h
Summary of the method: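 THP1 monocytes kept in RPMI with 10% foetal calf serum, 25 mM HEPES, 25 mM NaHCO₃ and 1% L-glutamine/penicillin-streptomycin at 37 °C, 6% CO₂. Cells at 10⁵ cells/mL exposed for 72 h to various concentrations from DMSO stocks. Drug-free and 0.5% DMSO final controls run alongside. Living cells counted by propidium iodide flow cytometry.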

Salmonella typhimurium [7] = assay: Induction of mutagenicity in Salmonella Typhimurium TA100 assessed as number of revertant per nmol after 48 hrs; assay type: toxicity, organism-based; conditions: salmonella enterica subsp. enterica serovar typhimurium
Summary of the method: (§2)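 TA100 grown overnight in Nutrient Broth No. 2 with ampicillin. Bacteria preincubated 60 min at 37 °C with shaking with compound in DMSO and 0.1 mL PBS (0.15 M, pH 7.4). Top agar containing histidine/biotin added, then plated on Vogel-Bonner agar. Revertants counted after 48 h. Four consecutive doses in triplicate plates; solvent control in quadruplicate. Mutagenic power given as revertants per amount of compound.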

Salmonella typhimurium [8] = assay: Induction of mutagenicity in Salmonella Typhimurium TA100 assessed as number of revertant per ug after 48 hrs; assay type: toxicity, organism-based; conditions: salmonella enterica subsp. enterica serovar typhimurium; summary of the method: as §2

| SMILES | Ratio IC50 [1] | IC50 (Trichomonas vaginalis) [µM] | Activity (Salmonella typhimurium [2]) | Ratio (Salmonella typhimurium [3]) | Activity (Salmonella typhimurium [4]) | Activity (Salmonella typhimurium [5]) | Activity (Salmonella typhimurium [6]) | IC50 (THP-1) [µM] | Activity (Salmonella typhimurium [7]) | Activity (Salmonella typhimurium [8]) |
| --- | --- | --- | --- | --- | --- | --- | --- | --- | --- | --- |
| Cc1ccc(S(=O)(=O)Cc2nc(C)n(C)c2[N+](=O)[O-])cc1 | 684 | 0.355 | 54.97 | 3.7 | 0.2 | 0.56 | 17 | 242 | 4.65 | 15.03 |
| Cc1nc(CS(=O)(=O)c2ccc(Br)cc2)c([N+](=O)[O-])n1CC(C)O (stereo not given) | 301 | 0.418 | 3.08 | 0.9 | 0.02 | 0.17 | 1.29 | 126 | 1.41 | 3.36 |
| Cc1ncc([N+](=O)[O-])n1CCO [METRONIDAZOLE] | – | 2.75 | – | – | – | – | – | > 1460 | – | – |
| Cn1cnc(CS(=O)(=O)c2ccc(Br)cc2)c1[N+](=O)[O-] | >1761 | 0.394 | 164.42 | 4 | 0.7 | 1.78 | 59.22 | > 694 | 14.92 | 41.41 |
| Cn1cnc(CS(=O)(=O)c2ccc(F)cc2)c1[N+](=O)[O-] | >2500 | 0.334 | 157.34 | 4.5 | 0.56 | 1.26 | 47.09 | > 835 | 10.53 | 35.17 |
| Cc1nc(CS(=O)(=O)c2ccc(Br)cc2)c([N+](=O)[O-])n1CCO | 75 | 1.64 | 9.123 | 3.4 | 0.04 | 0.13 | 3.73 | 124 | 1.1 | 2.73 |
| Cc1nc(CS(=O)(=O)c2ccc(F)cc2)c([N+](=O)[O-])n1C | >312 | 2.55 | 24.26 | 5.1 | 0.09 | 0.18 | 7.6 | > 797 | 1.48 | 4.72 |
| Cc1ccc(S(=O)(=O)Cc2nc(C)n(CC(C)O)c2[N+](=O)[O-])cc1 (stereo not given) | >5701 | 0.124 | 6.76 | 3.3 | 0.03 | 0.09 | 2.39 | > 707 | 0.73 | 2.07 |
| Cn1cnc(CS(=O)(=O)c2ccccc2)c1[N+](=O)[O-] | >4460 | 0.199 | 176.64 | 3.5 | 0.59 | 1.71 | 49.69 | > 888 | 14.32 | 50.91 |
| Cc1nc(CS(=O)(=O)c2ccc(F)cc2)c([N+](=O)[O-])n1CC(C)O (stereo not given) | >293 | 2.38 | – | – | – | – | – | > 699 | – | – |
| Cc1nc(CS(=O)(=O)c2ccc(Br)cc2)c([N+](=O)[O-])n1C | 493 | 0.66 | 32.91 | 1.9 | 0.15 | 0.79 | 12.32 | 326 | 6.59 | 17.61 |
| Cc1nc(CS(=O)(=O)c2ccccc2)c([N+](=O)[O-])n1C | >3525 | 0.24 | 74.18 | 2.7 | 0.26 | 0.99 | 21.91 | > 846 | 8.24 | 27.91 |
| Cc1ncc([N+](=O)[O-])n1CC(C)O (stereo not given) [SECNIDAZOLE] | >1666 | 0.81 | 128.44 | 5 | 0.28 | 0.57 | 23.78 | > 1350 | 4.77 | 25.74 |
| Cc1nc(CS(=O)(=O)c2ccc(Cl)cc2)c([N+](=O)[O-])n1CCO | 13136 | 0.044 | 14.73 | 2.4 | 0.06 | 0.27 | 5.3 | 578 | 2.24 | 6.22 |
| Cc1nc(CS(=O)(=O)c2ccccc2)c([N+](=O)[O-])n1CCO | >500 | 1.54 | 8.36 | 4.9 | 0.03 | 0.07 | 2.72 | > 768 | 0.56 | 1.72 |
| Cc1nc(CS(=O)(=O)c2ccc(Cl)cc2)c([N+](=O)[O-])n1C | 74 | 0.918 | 25.21 | 3.5 | 0.1 | 0.28 | 8.31 | 68 | 2.36 | 7.15 |
| Cc1nc(CS(=O)(=O)c2ccccc2)c([N+](=O)[O-])n1CC(C)O (stereo not given) | 679 | 0.615 | 10.76 | 4.2 | 0.04 | 0.1 | 3.65 | 418 | 0.88 | 2.58 |
| Cc1ccc(S(=O)(=O)Cc2ncn(C)c2[N+](=O)[O-])cc1 | >5458 | 0.155 | 185.37 | 2.7 | 0.65 | 2.46 | 54.74 | > 846 | 20.59 | 69.71 |
| Cn1cnc(CS(=O)(=O)c2ccc(Cl)cc2)c1[N+](=O)[O-] | 1101 | 0.158 | 167.38 | 1.2 | 0.63 | 5.27 | 52.85 | 174 | 44.03 | 139.44 |
| Cc1ncc([N+](=O)[O-])n1C [DIMETRIDAZOLE] | >2501 | 0.708 | 1578.04 | 10.3 | 2.64 | 2.6 | 222.71 | > 1770 | 21.71 | 153.8 |
| Cc1nc(CS(=O)(=O)c2ccc(Cl)cc2)c([N+](=O)[O-])n1CC(C)O (stereo not given) | >912 | 0.732 | 3.72 | 1.7 | 0.02 | 0.1 | 1.39 | > 668 | 0.81 | 2.18 |
| Cc1nc(CS(=O)(=O)c2ccc(F)cc2)c([N+](=O)[O-])n1CCO | >416 | 1.75 | 10.09 | 5.3 | 0.04 | 0.08 | 3.46 | > 728 | 0.66 | 1.91 |
| Cn1cncc1[N+](=O)[O-] | >3125 | 0.629 | 1551.06 | 12.7 | 2.34 | 1.85 | 197.14 | > 1970 | 15.48 | 121.79 |
| Cc1ccc(S(=O)(=O)Cc2nc(C)n(CCO)c2[N+](=O)[O-])cc1 | 880 | 0.067 | 6.14 | 1.3 | 0.02 | 0.19 | 2.08 | 59 | 1.57 | 4.62 |
